Assay results published in ChEMBL document CHEMBL1122109, “Monophenolic octahydrobenzo[f]quinolines: central dopamine- and serotonin-receptor stimulating activity” (1982).
Activity calls are given as the source filed them. The rule behind the calls is not given here.

Tests used:
Rattus norvegicus [1] = test: ED50 value was measured as dose required to produce a half-maximal reduction of Serotonin (5-HTP) accumulation in limbic area of reserpinized rat brain; I is Inactive at 11300 nmol/Kg; format: functional, organism-based
Rattus norvegicus [2] = test: Percent reduction of hemispheres in cortex was measured in the brain of reserpinized rats; I is Inactive at 11300 nmol/Kg; format: functional, organism-based
Rattus norvegicus [3] = test: ED50 value was measured as dose required to produce a half-maximal reduction of Serotonin (5-HTP) accumulation in striatum of reserpinized rat brain; I is Inactive at 11300 nmol/Kg; format: functional, organism-based
Rattus norvegicus [4] = species: Rattus norvegicus; test: Percent reduction of hemispheres in cortex was measured in the brain of reserpinized rats; I is Inactive, no significant effect at doses approximately 40 times the ED50 for Dopa accumulation; format: functional, organism-based
Rattus norvegicus [5] = species: Rattus norvegicus; test: ED50 value was measured as dose required to produce a half-maximal reduction of Serotonin (5-HTP) accumulation in limbic area of reserpinized rat brain; I is Inactive, no significant effect at doses approximately 40 times the ED50 for Dopa accumulation; format: functional, organism-based
Rattus norvegicus [6] = species: Rattus norvegicus; test: ED50 value was measured as dose required to produce a half-maximal reduction of Dopa accumulation in limbic area of reserpinized rat brain.; format: functional
Rattus norvegicus [7] = species: Rattus norvegicus; test: ED50 value was measured as dose required to produce a half-maximal reduction of Dopa accumulation in the striatum of reserpinized rat brain.; format: functional
Rattus norvegicus [8] = species: Rattus norvegicus; test: ED50 value was measured as dose required to produce a half-maximal reduction of Serotonin (5-HTP) accumulation in striatum of reserpinized rat brain; I is Inactive, no significant effect at doses approximately 40 times the ED50 for Dopa accumulation; format: functional, organism-based
Rattus norvegicus [9] = species: Rattus norvegicus; test: ED50 value was measured as dose required to produce a half-maximal reduction of Dopa accumulation in the striatum of reserpinized rat brain; I is Inactive, no significant effect at doses approximately 40 times the ED50 for Dopa accumulation; format: functional, organism-based
Rattus norvegicus [10] = species: Rattus norvegicus; test: ED50 value was measured as dose required to produce a half-maximal reduction of Serotonin (5-HTP) accumulation in limbic area of reserpinized rat brain; format: functional
Rattus norvegicus [11] = species: Rattus norvegicus; test: ED50 value was measured as dose required to produce a half-maximal reduction of Dopa accumulation in limbic area of reserpinized rat brain; I is Inactive, no significant effect at doses approximately 40 times the ED50 for Dopa accumulation; format: functional, organism-based
Rattus norvegicus [12] = species: Rattus norvegicus; test: ED50 for 5-HTP in cortex hemispheres was measured in the brain of reserpinized rats.
Rattus norvegicus [13] = species: Rattus norvegicus; test: ED50 value was measured as dose required to produce a half-maximal reduction of Serotonin (5-HTP) accumulation in striatum of reserpinized rat brain; format: functional
Rattus norvegicus [14] = species: Rattus norvegicus; test: Motor activity was measured in the reserpinized rats as counts/60 min.; format: functional
Outline: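 Male Sprague-Dawley rats (200-300 g) received reserpine 10 mg/kg ip 6 h before testing and DL-α-methyl-p-tyrosine methyl ester HCl 250 mg/kg ip 1 h before. Test drug was given sc in the neck: trans derivatives at 1 mg/kg (3100 nmol/kg), cis at 10 mg/kg (31000 nmol/kg), n = 4. Rats were placed singly in motility meters immediately and activity recorded for 60 min; means ± SEM.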

Rattus norvegicus [15] = species: Rattus norvegicus; test: Percent reduction of hemispheres in cortex was measured in the brain of reserpinized rats.*: No significant effect at doses approximately 40 times the ED50; format: functional
Rattus norvegicus [16] = species: Rattus norvegicus; test: Percent reduction of hemispheres in cortex was measured in the brain of reserpinized rats; I is Inactive, no significant effect at doses approximately 10 times the ED50 for Dopa accumulation; format: functional, organism-based
Rattus norvegicus [17] = test: ED50 value was measured as dose required to produce a half-maximal reduction of Serotonin (5-HTP) accumulation in striatum of reserpinized rat brain; I is Inactive at 2800 nmol/kg; format: functional, organism-based
Rattus norvegicus [18] = species: Rattus norvegicus; test: ED50 value was measured as dose required to produce a half-maximal reduction of Serotonin (5-HTP) accumulation in striatum of reserpinized rat brain; I is Inactive, no significant effect at doses approximately 10 times the ED50 for Dopa accumulation; format: functional, organism-based
Rattus norvegicus [19] = test: ED50 value was measured as dose required to produce a half-maximal reduction of Dopa accumulation in the striatum of reserpinized rat brain; I is Inactive at 2800 nmol/kg; format: functional, organism-based
Rattus norvegicus [20] = test: ED50 value was measured as dose required to produce a half-maximal reduction of Dopa accumulation in limbic area of reserpinized rat brain; I is Inactive at 2800 nmol/kg; format: functional, organism-based
Rattus norvegicus [21] = test: ED50 value was measured as dose required to produce a half-maximal reduction of Serotonin (5-HTP) accumulation in limbic area of reserpinized rat brain; I is Inactive at 2800 nmol/kg; format: functional, organism-based
Rattus norvegicus [22] = species: Rattus norvegicus; test: ED50 value was measured as dose required to produce a half-maximal reduction of Serotonin (5-HTP) accumulation in limbic area of reserpinized rat brain; I is Inactive, no significant effect at doses approximately 10 times the ED50 for Dopa accumulation; format: functional, organism-based
Rattus norvegicus [23] = test: Percent reduction of hemispheres in cortex was measured in the brain of reserpinized rats; I is Inactive at 2800 nmol/kg; format: functional, organism-based
Rattus norvegicus [24] = species: Rattus norvegicus; test: ED50 value was measured as dose required to produce a half-maximal reduction of Dopa accumulation in the striatum of reserpinized rat brain; I is Inactive, no significant effect at doses approximately 10 times the ED50 for Dopa accumulation; format: functional, organism-based
Rattus norvegicus [25] = species: Rattus norvegicus; test: ED50 value was measured as dose required to produce a half-maximal reduction of Dopa accumulation in limbic area of reserpinized rat brain; I is Inactive, no significant effect at doses approximately 10 times the ED50 for Dopa accumulation; format: functional, organism-based
Rattus norvegicus [26] = test: Percent reduction of hemispheres in cortex was measured in the brain of reserpinized rats.*: No significant effect at doses approximately 40 times the ED50; IA is Inactive at 45000 nmol/kg; format: functional, organism-based
Rattus norvegicus [27] = test: ED50 value was measured as dose required to produce a half-maximal reduction of Serotonin (5-HTP) accumulation in striatum of reserpinized rat brain; I is Inactive at 45000 nmol/kg; format: functional, organism-based
Rattus norvegicus [28] = test: ED50 value was measured as dose required to produce a half-maximal reduction of Serotonin (5-HTP) accumulation in limbic area of reserpinized rat brain; I is Inactive at 45000 nmol/kg; format: functional, organism-based
Rattus norvegicus [29] = test: ED50 value was measured as dose required to produce a half-maximal reduction of Dopa accumulation in the striatum of reserpinized rat brain; Maximal reduction of Dopa could not be obtained. 60% reduction from control level at 12500 nmol/Kg; format: functional, organism-based
Rattus norvegicus [30] = test: ED50 value was measured as dose required to produce a half-maximal reduction of Dopa accumulation in limbic area of reserpinized rat brain; Maximal reduction of Dopa could not be obtained. 40% reduction from control level at 12500 nmol/Kg; format: functional, organism-based
Rattus norvegicus [31] = test: ED50 value was measured as dose required to produce a half-maximal reduction of Dopa accumulation in the striatum of reserpinized rat brain; I is Inactive at 500 nmol/kg; format: functional, organism-based
Rattus norvegicus [32] = test: ED50 value was measured as dose required to produce a half-maximal reduction of Dopa accumulation in limbic area of reserpinized rat brain; I is Inactive at 500 nmol/kg; format: functional, organism-based
Rattus norvegicus [33] = species: Rattus norvegicus; test: Percent reduction of hemispheres in cortex was measured in the brain of reserpinized rats.*: No significant effect at doses approximately 40 times the ED50; I is Inactive, no significant effect at doses approximately 40 times the ED50 for Dopa ac cumulation; format: functional, organism-based
[34] = Rattus norvegicus, Brain, read-out: ED50
[35] = Rattus norvegicus, Striatum, read-out: ED50

Row | SMILES | Hemispheres reduction (Rattus norvegicus [4]) | ED50 (Rattus norvegicus [5]) | ED50 (Rattus norvegicus [6]; [34]) [µmol/kg] | ED50 (Rattus norvegicus [7]; [35]) [µmol/kg] | ED50 (Rattus norvegicus [8]) | Motor activity (Rattus norvegicus [14]) | also measured
1 | CCCN1CCCC2c3cc(O)ccc3CCC21 (stereo in doubt; 8) [listing 1 of 2 here] |  |  |  |  |  |  | ED50 (Rattus norvegicus [1]): inactive; Hemispheres reduction (Rattus norvegicus [2]): inactive; ED50 (Rattus norvegicus [3]): inactive
2 | CCCN1CCCC(c2cccc(O)c2)C1 (configuration not stated) | inactive | inactive | 3.6 | 3.6 | inactive |  | 
3 | CCCN(CCC)C1CCc2cccc(O)c2C1 (configuration not stated) [8-OH-DPAT] |  |  |  |  |  |  | ED50 (Rattus norvegicus [9]): inactive; ED50 (Rattus norvegicus [10]; [34]): 0.048 µmol/kg; ED50 (Rattus norvegicus [11]): inactive; ED50 (Rattus norvegicus [12]): 68 nmol/kg; ED50 (Rattus norvegicus [13]; [35]): 0.045 µmol/kg
4 | CCCN(CCC)C1CCc2c(O)cccc2C1 (configuration not stated) [5-OH-DPAT] | inactive | inactive | 0.011 | 0.009 | inactive | 688 | 
5 | CCCN(CCC)[C@@H]1CCc2ccc(O)cc2C1 |  |  | 0.18 | 0.17 |  |  | 
6 | CCCN1CCCC2c3c(O)cccc3CCC21 (stereo in doubt; 17) [listing 1 of 2 here] |  |  |  |  |  |  | ED50 (Rattus norvegicus [10]): 3400 nM/kg; Hemispheres reduction (Rattus norvegicus [15]): 4500; ED50 (Rattus norvegicus [13]): 3400 nM/kg
7 | CCCN1CCCC2c3c(O)cccc3CCC21 (stereo in doubt; 18) [listing 1 of 2 here] |  |  |  |  |  |  | ED50 (Rattus norvegicus [10]): 230 nM/kg; Hemispheres reduction (Rattus norvegicus [15]): 160; ED50 (Rattus norvegicus [13]): 180 nM/kg
8 | CCCN1CCCC2c3ccc(O)cc3CCC21 (configuration not stated) |  |  | 0.54 | 0.53 |  | 179 | Hemispheres reduction (Rattus norvegicus [16]): inactive; ED50 (Rattus norvegicus [17]): inactive; ED50 (Rattus norvegicus [18]): inactive; ED50 (Rattus norvegicus [19]): inactive; ED50 (Rattus norvegicus [20]): inactive; ED50 (Rattus norvegicus [21]): inactive; ED50 (Rattus norvegicus [22]): inactive; Hemispheres reduction (Rattus norvegicus [23]): inactive
9 | CCCN1CCCC2c3c(O)cccc3CCC21 (stereo in doubt; 17) [listing 2 of 2 here] |  |  |  |  |  |  | ED50 (Rattus norvegicus [24]): inactive; ED50 (Rattus norvegicus [25]): inactive
10 | CCCN1CCCC2c3cccc(O)c3CCC21 (stereo in doubt; 6) [listing 1 of 2 here] |  |  |  |  |  |  | Hemispheres reduction (Rattus norvegicus [26]): inactive; ED50 (Rattus norvegicus [27]): inactive; ED50 (Rattus norvegicus [28]): inactive; ED50 (Rattus norvegicus [29]): Weak activity; ED50 (Rattus norvegicus [30]): Weak activity
11 | CCCN1CCCC2c3cccc(O)c3CCC21 (stereo in doubt; 7) [listing 1 of 2 here] | inactive | inactive |  |  | inactive |  | 
12 | CCCN1CCCC2c3cc(O)ccc3CCC21 (stereo in doubt; 9) [listing 1 of 2 here] | inactive | inactive |  |  | inactive |  | 
13 | CCCN1CCCC2c3cccc(O)c3CCC21 (stereo in doubt; 6) [listing 2 of 2 here] |  |  |  |  |  | 17 | 
14 | CCCN1CCCC2c3cc(O)ccc3CCC21 (stereo in doubt; 9) [listing 2 of 2 here] |  |  |  |  |  | 365 | ED50 (Rattus norvegicus [6]): 8 nM/kg; ED50 (Rattus norvegicus [7]): 12 nM/kg
15 | CCCN(CCC)C1CCc2ccc(O)cc2C1 (configuration not stated) | inactive | inactive | 0.027 | 0.03 | inactive |  | 
16 | CCCN1CCCC2c3c(O)cccc3CCC21 (stereo in doubt; 18) [listing 2 of 2 here] |  |  |  |  |  |  | ED50 (Rattus norvegicus [31]): inactive; ED50 (Rattus norvegicus [32]): inactive
17 | CCCN1CCCC2c3cc(O)ccc3CCC21 (stereo in doubt; 8) [listing 2 of 2 here] |  |  |  |  |  |  | ED50 (Rattus norvegicus [6]): 2000 nM/kg; ED50 (Rattus norvegicus [7]): 3400 nM/kg
18 | CCCCN1CCCC2c3cccc(O)c3CCC21 (configuration not stated) |  | inactive | 0.08 | 0.07 | inactive | 418 | Hemispheres reduction (Rattus norvegicus [33]): inactive
19 | CN1CCc2cccc3c2[C@H]1Cc1ccc(O)c(O)c1-3 [APOMORPHINE] | inactive |  | 0.19 | 0.22 |  | 624 | 
20 | CCCN1CCCC2c3cccc(O)c3CCC21 (stereo in doubt; 7) [listing 2 of 2 here] |  |  | 0.13 | 0.13 |  | 327 | 
